Data taken from ChEMBL document CHEMBL3045708, “Potential antagonistic effects of nine natural fatty acids against Meloidogyne incognita” (2012).

How the values were obtained:
Type in all cases: functional
[1] = tested on: Meloidogyne incognita; test: Nematicidal activity against second-stage juvenile of Meloidogyne incognita (root-knot nematode) assessed as mortality at 25 degC at 1000 umol/L after 24 hr Rvb = 1.47 to 2.51%)
[2] = tested on: Meloidogyne incognita; test: Nematicidal activity against second-stage juvenile of Meloidogyne incognita (root-knot nematode) assessed as mortality at 25 degC at 1000 umol/L after 12 hr (reference value: 1.79 to 3.30%)
[3] = tested on: Meloidogyne incognita; test: Nematicidal activity against second-stage juvenile of Meloidogyne incognita (root-knot nematode) assessed as mortality at 25 degC at 100 umol/L after 24 hr (reference value: 1.47 to 2.51%)
[4] = tested on: Meloidogyne incognita; test: Nematicidal activity against second-stage juvenile of Meloidogyne incognita (root-knot nematode) assessed as mortality at 25 degC at 100 umol/L after 12 hr (reference value: 1.79 to 3.30%)
[5] = tested on: Meloidogyne incognita; test: Nematicidal activity against Meloidogyne incognita (root-knot nematode) assessed as cumulative percentage of egg hatching at 25 degC at 2000 umol/L on day 21 (SDW control = 44.87 +/- 3.93%)
Outline: (§1)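 Eggs (500 in 1 mL suspension) held on a 1 cm sieve of 35 μm pore, set in the center well of a 24-well plate. About 2 mL of fatty acid solution (final 100, 1000 or 2000 μmol/L) was added, reaching only the sieve bottom. The fatty acid was dissolved in acetone/Tween-80/DMSO medium and diluted with sterile distilled water. SDW and medium served as controls. One treatment per plate, six replicates, parafilm-sealed, 25 °C. Hatched J2s were counted and the solution renewed on days 3, 7, 14 and 21; values are cumulative % hatch as mean ± SE.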

[6] = tested on: Meloidogyne incognita; test: Nematicidal activity against Meloidogyne incognita (root-knot nematode) assessed as cumulative percentage of egg hatching at 25 degC at 1000 umol/L on day 21 (SDW control = 44.87 +/- 3.93%); outline: as §1
[7] = tested on: Meloidogyne incognita; test: Nematicidal activity against Meloidogyne incognita (root-knot nematode) assessed as cumulative percentage of egg hatching at 25 degC at 100 umol/L on day 21 (SDW control = 44.87 +/- 3.93%); outline: as §1
[8] = tested on: Meloidogyne incognita; test: Nematicidal activity against Meloidogyne incognita (root-knot nematode) assessed as cumulative percentage of egg hatching at 25 degC at 2000 umol/L on day 14 (SDW control = 35.77 +/- 4.48%); outline: as §1
[9] = tested on: Meloidogyne incognita; test: Nematicidal activity against Meloidogyne incognita (root-knot nematode) assessed as cumulative percentage of egg hatching at 25 degC at 1000 umol/L on day 14 (SDW control = 35.77 +/- 4.48%); outline: as §1
[10] = tested on: Meloidogyne incognita; test: Nematicidal activity against Meloidogyne incognita (root-knot nematode) assessed as cumulative percentage of egg hatching at 25 degC at 100 umol/L on day 14 (SDW control = 35.77 +/- 4.48%); outline: as §1
[11] = tested on: Meloidogyne incognita; test: Nematicidal activity against Meloidogyne incognita (root-knot nematode) assessed as cumulative percentage of egg hatching at 25 degC at 2000 umol/L on day 7 (SDW control = 12.63 +/- 3.84%); outline: as §1
[12] = tested on: Meloidogyne incognita; test: Nematicidal activity against Meloidogyne incognita (root-knot nematode) assessed as cumulative percentage of egg hatching at 25 degC at 1000 umol/L on day 7 (SDW control = 12.63 +/- 3.84%); outline: as §1
[13] = tested on: Meloidogyne incognita; test: Nematicidal activity against Meloidogyne incognita (root-knot nematode) assessed as cumulative percentage of egg hatching at 25 degC at 100 umol/L on day 7 (SDW control = 12.63 +/- 3.84%); outline: as §1
[14] = tested on: Meloidogyne incognita; test: Nematicidal activity against Meloidogyne incognita (root-knot nematode) assessed as cumulative percentage of egg hatching at 25 degC at 2000 umol/L on day 3 (SDW control = 0.57 +/- 0.37%); outline: as §1
[15] = tested on: Meloidogyne incognita; test: Nematicidal activity against Meloidogyne incognita (root-knot nematode) assessed as cumulative percentage of egg hatching at 25 degC at 1000 umol/L on day 3 (SDW control = 0.57 +/- 0.37%); outline: as §1
[16] = tested on: Meloidogyne incognita; test: Nematicidal activity against Meloidogyne incognita (root-knot nematode) root-knot nematodes assessed as cumulative percentage of egg hatching at 25 degC at 100 umol/L on day 3 (SDW control = 0.57 +/- 0.37%); outline: as §1
[17] = tested on: Meloidogyne incognita; test: Nematicidal activity against second-stage juvenile of Meloidogyne incognita (root-knot nematode) assessed as mortality at 25 degC at 2000 umol/L after 24 hr Rvb = 1.47 to 2.51%)
[18] = tested on: Meloidogyne incognita; test: Nematicidal activity against second-stage juvenile of Meloidogyne incognita (root-knot nematode) assessed as mortality at 25 degC at 2000 umol/L after 12 hr (reference value: 1.79 to 3.30%)

| SMILES | mortality at 1000 µM [1] [%] | mortality at 1000 µM [2] [%] | mortality at 100 µM [3] [%] | mortality at 100 µM [4] [%] | Activity [5] [%] | Activity [6] [%] | Activity [7] [%] | Activity [8] [%] | Activity [9] [%] | Activity [10] [%] | Activity [11] [%] | Activity [12] [%] | Activity [13] [%] | Activity [14] [%] | Activity [15] [%] | Activity [16] [%] | mortality at 2000 µM [17] [%] | mortality at 2000 µM [18] [%] |
| --- | --- | --- | --- | --- | --- | --- | --- | --- | --- | --- | --- | --- | --- | --- | --- | --- | --- | --- |
| CCCC(=O)O [BUTYRIC ACID] | 2.34 | 3.34 | 2.91 | 2.55 | 14.13 | 21.47 | 20.37 | 8.17 | 17.17 | 13.9 | 4.47 | 7.87 | 6.7 | 0.67 | 2 | 1.6 | 3.28 | 3.23 |
| CCCCCCCCCC(=O)O [DECANOIC ACID] | 1.63 | 16.9 | 5.16 | 2.01 | 7.1 | 16.4 | 25.93 | 4.8 | 11.5 | 19.57 | 2.07 | 4.77 | 4.73 | 0.23 | 0.97 | 0.43 | 61 | 25.2 |
| CCCCCCCCCCCC(=O)O [DODECANOATE] | 2.46 | 21.3 | 15.8 | 1.22 | 20.77 | 24.17 | 27.1 | 17.47 | 20.37 | 20.1 | 7.57 | 12.7 | 4.73 | 1.6 | 3.67 | 0.5 | 41.3 | 38 |
| CCCCCC(=O)O [HEXANOATE] | 2.29 | 1.09 | 1.5 | 0.39 | 19.67 | 21.2 | 15.97 | 14.4 | 16.67 | 9.57 | 6.4 | 7.67 | 2.97 | 0.8 | 2.77 | 0.87 | 4.44 | 2.02 |
| CCCCC/C=C\C/C=C\CCCCCCCC(=O)O [LINOLEIC ACID] | 3.3 | 4.72 | 3.72 | 3.12 | 11.33 | 29.47 | 37.97 | 5.87 | 20.43 | 29.8 | 2.3 | 6.6 | 6.17 | 0.33 | 0.13 | 0.33 | 5.1 | 3.41 |
| CCCCCCCCCCCCCC(=O)O [MYRISTIC ACID] | 1.57 | 2.29 | 2.46 | 1.31 | 20 | 23.97 | 27.67 | 12 | 12.93 | 18.4 | 1.53 | 1.47 | 8.87 | 0.27 | 0.37 | 1.8 | 3.76 | 2.11 |
| CCCCCCCC(=O)O [OCTANOIC ACID] | 1.08 | 65.6 | 40.5 | 1.65 | 15.07 | 21 | 30.93 | 13.07 | 16.87 | 23.63 | – | 9.03 | 8.6 | 0.73 | 2.6 | 2.3 | 56.4 | 49.9 |
| CCCCCCCC/C=C\CCCCCCCC(=O)O [OLEIC ACID] | 2.42 | 4.52 | 3.54 | 3.54 | 21.8 | 25.57 | 24.93 | 16.53 | 18.53 | 16.6 | 7.47 | 6.03 | 6.07 | 1.23 | 0.67 | 1.47 | 4.58 | 4.49 |
| CCCCCCCCCCCCCCCC(=O)O [PALMITIC ACID] | 3.03 | 6.71 | 3.36 | 3.33 | 20.17 | 13.4 | 22.3 | 17.23 | 9.53 | 15.07 | 6.63 | 2.8 | 5.73 | 0.7 | 0.23 | 1.13 | 4.91 | 5.44 |
